Experimental data as given in ChEMBL document CHEMBL1128429, “Synthesis and structure-activity relationships of 6-heterocyclic-substituted purines as inactivation modifiers of cardiac sodium channels” (J Med Chem, 1995).

Experiments:
[1] = system: Sodium channel protein type 5 subunit alpha (Cavia porcellus); assay: Inactivation process of guinea pig cardiac Na channels expressed in xenopus oocytes was determined by measuring increase in current integral in presence of compound versus control at 10 uM; details: oocyte
[2] = Effective concentration against Xenopus oocytes expressing human heart Na channel; assay type: functional, cell-based; details: oocyte
In short: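 HH1 human cardiac Na channel cRNA in oocytes; perfusate Na 140 mM, 21–23 °C, integral taken at −20 mV. At least three concentrations, n ≥ 3 each, single concentration per oocyte. Pooled data gave the EC50 (nM producing 50% integral increase) by linear regression over the lower, non-blocking range.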

[3] = Inactivation processes of human heart Na channel expressed in Xenopus oocytes as increase in current at 10 uM; assay type: functional, Oocyte
In short: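 Oocytes injected with cRNA transcribed from human cardiac Na channel (HH1) cDNA. Two-microelectrode voltage clamp at 21–23 °C, perfusion buffer with Na raised to 140 mM. Current integrated at −20 mV after the capacity transient settled. Single 10 μM exposure per oocyte; percent change in integral versus control, ± SEM.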

[4] = Effective concentration against Xenopus oocytes expressing guinea pig heart Na channel; assay type: functional, cell-based, Cavia porcellus; details: oocyte
In short: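 Guinea pig heart RNA in Xenopus oocytes, voltage clamp at 21–23 °C, integral taken at −10 mV. Three or more concentrations, n ≥ 3 each, one per oocyte. Pooled percent-change data plotted semilogarithmically; EC50 (nM giving 50% integral increase) obtained by linear regression over the range lacking significant current block.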

Oryctolagus cuniculus [5] = organism: Oryctolagus cuniculus; assay: Concentration which increased contractility by 20% in rabbit; assay type: functional
In short: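 Langendorff-perfused rabbit heart, 45 min equilibration, then five cumulative concentrations with 15 min exposure each. Contractility read as dP/dt; the nanomolar concentration raising it by 20% was derived from the concentration–response curve. Repeated-measures ANOVA, mean change from control ± SEM.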

Oryctolagus cuniculus [6] = organism: Oryctolagus cuniculus; assay: Antiarrhythmic activity was determined by measuring the concentration that produced a 20 ms increase in ERP; assay type: functional, Heart
In short: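 Langendorff-perfused rabbit heart, equilibrated 45 min before control. ERP measured after 15 min exposure to each of five cumulative concentrations: single premature stimulus scanning diastole at twice threshold. Concentration giving a 20 ms ERP increase taken from the concentration–response curve; repeated-measures ANOVA, mean change ± SEM.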

| Structure (SMILES) | Change [1] [%] | Change [3] [%] | further results |
| --- | --- | --- | --- |
| Cc1ccccc1C(c1ccccc1)N1CCN(CC(O)Cn2cnc3c(-n4cccc4)ncnc32)CC1 (stereo not drawn) | 209 |  |  |
| O=Cc1ccn(-c2ncnc3c2ncn3C[C@@H](O)CN2CCN(C(c3ccccc3)c3ccccc3)CC2)c1 |  | 63 | EC50 [2]: 7260 nM |
| OC(CN1CCN(C2c3ccccc3-c3ccccc32)CC1)Cn1cnc2c(-n3cccc3)ncnc21 (stereo not drawn) | -19 |  |  |
| Cc1ccc(C)n1-c1ncnc2c1ncn2CC(O)CN1CCN(C(c2ccccc2)c2ccccc2)CC1 (stereo not drawn) | -47 |  |  |
| OC(CN1CCN(C(c2ccccc2)c2ccccc2)CC1)Cn1cnc2c(-n3cccc3)ncnc21 (stereo not drawn) | 542 |  | EC50 [4]: 580 nM |
| OC(COc1cccc2[nH]ccc12)CN1CCN(C(c2ccccc2)c2ccccc2)CC1 (stereo not drawn) | -29 |  |  |
| Cc1ncnc2c1ncn2C[C@@H](O)CN1CCN(C(c2ccccc2)c2ccccc2)CC1 |  | 105 | EC50 [2]: 3990 nM |
| Cc1cc2c(n1-c1ncnc3c1ncn3CC(O)CN1CCN(C(c3ccccc3)c3ccccc3)CC1)CCCC2 (stereo not drawn) | 8 |  |  |
| NC(CN1CCN(C(c2ccccc2)c2ccccc2)CC1)Cn1cnc2c(-n3cccc3)ncnc21 (stereo not drawn) | 451 |  |  |
| OC(CN1CCC(=C(c2ccccc2)c2ccccc2)CC1)Cn1cnc2c(-n3cccc3)ncnc21 (stereo not drawn) | 94 |  |  |
| Nc1ncnc2c1ncn2C[C@H](O)CN1CCN(C(c2ccccc2)c2ccccc2)CC1 | -43 |  | dP/dt (Oryctolagus cuniculus [5]): 1140 nM; EC20 (Oryctolagus cuniculus [6]): 5240 nM |
| O[C@@H](CN1CCN(C(c2ccccc2)c2ccccc2)CC1)Cn1cnc(-c2cccs2)c2ncnc1-2 |  | 437 | EC50 [2]: 433 nM |
| Cc1nccn1-c1ncnc2c1ncn2C[C@@H](O)CN1CCN(C(c2ccccc2)c2ccccc2)CC1 |  | 1449 | EC50 [2]: 2700 nM |
| OC(CN1CCN(Cc2ccccc2)CC1)Cn1cnc2c(-n3cccc3)ncnc21 (stereo not drawn) | 182 |  |  |
| Nc1ncnc2c1ncn2C[C@@H](O)CN1CCN(C(c2ccccc2)c2ccccc2)CC1 | 139 |  | dP/dt (Oryctolagus cuniculus [5]): 89 nM; EC20 (Oryctolagus cuniculus [6]): 109 nM; EC50 [4]: 1040 nM |
| OC(CN1CCN(C(c2ccccc2)c2ccccc2)CC1)Cn1ccc2cccnc21 (stereo not drawn) | -71 |  |  |
| OC(CN1CCN(C(c2ccccc2)c2ccccc2)CC1)Cn1cnc2c(NCc3ccccc3)ncnc21 (stereo not drawn) | -77 |  |  |
| OC(CN1CCN(C(c2ccccc2)c2ccccc2)CC1)Cn1cnc2c(Cc3ccccc3)ncnc21 (stereo not drawn) | -100 |  |  |
| Nc1nc(-c2ccncc2)nc2c1ncn2CC(O)CN1CCN(C(c2ccccc2)c2ccccc2)CC1 (stereo not drawn) | -2 |  |  |
| OC(CN1CCN(C(c2ccccc2)c2ccccc2)CC1)Cn1cnc2c(Cl)ncnc21 (stereo not drawn) |  | 176 | EC50 [2]: 1950 nM |
| OC(CN1CCN(C(c2ccccc2)c2ccccc2)CC1)Cn1cnc2c(-c3ccccc3)ncnc21 (stereo not drawn) | 151 |  | EC50 [4]: 1260 nM |
| OC(CN1CCN(CC(c2ccccc2)c2ccccc2)CC1)Cn1cnc2c(-n3cccc3)ncnc21 (stereo not drawn) | -47 |  |  |
| CN1CCN(CC(O)Cn2cnc3c(-n4cccc4)ncnc32)CC1 (stereo not drawn) | -35 |  |  |
| c1ccc2c(c1)CCc1ccccc1C2N1CCN(CCCn2cnc3c(-n4cccc4)ncnc32)CC1 | 120 |  |  |
| O[C@@H](CN1CCN(C(c2ccccc2)c2ccccc2)CC1)Cn1cnc2c(-c3cccs3)ncnc21 |  | 116 | EC50 [2]: 1030 nM |
| O/N=C(/CN1CCN(C(c2ccccc2)c2ccccc2)CC1)Cn1cnc2c(-n3cccc3)ncnc21 | -6 |  |  |
| CC1CN(CC(O)Cn2cnc3c(-n4cccc4)ncnc32)CCN1C(c1ccccc1)c1ccccc1 (stereo not drawn) | 839 |  |  |
| O[C@@H](CN1CCN(C(c2ccccc2)c2ccccc2)CC1)Cn1cnc2c(-c3ncon3)ncnc21 |  | 138 |  |

| Structure (SMILES) | Change [1] [%] | Change [3] [%] | further results |
| --- | --- | --- | --- |
| O[C@@H](CN1CCN(C(c2ccccc2)c2ccccc2)CC1)Cn1cnc(-c2ccncc2)c2ncnc1-2 |  | 265 | EC50 [2]: 2100 nM |
| O=C(CN1CCN(C(c2ccccc2)c2ccccc2)CC1)Cn1cnc2c(-n3cccc3)ncnc21 | 9 |  |  |
| O=C(C(c1ccccc1)c1ccccc1)N1CCN(CC(O)Cn2cnc3c(-n4cccc4)ncnc32)CC1 (stereo not drawn) | 6 |  |  |
| Nc1ncnc2c1ncn2CCCN1CCN(C(c2ccccc2)c2ccccc2)CC1 | -66 |  |  |
| OC(CN1CCN(C(c2ccccc2)c2ccccc2)CC1)Cn1cnc2ccccc21 (stereo not drawn) | 42 |  |  |
| C[C@](O)(CN1CCN(C(c2ccccc2)c2ccccc2)CC1)Cn1cnc2c(-n3cccc3)ncnc21 | 34 |  |  |
| OC(CN1CCN(C(c2ccccc2)c2ccccc2)CC1)Cn1cnc2cccnc21 (stereo not drawn) | 154 |  |  |
| O[C@@H](CN1CCN(C(c2ccccc2)c2ccccc2)CC1)Cn1cnc2c(-c3ccncc3)ncnc21 |  | 99 | EC50 [2]: 2800 nM |
| OC(CN1CCN(C(c2ccccc2)c2ccccc2)CC1)Cn1cnc2c(N3CCCCC3)ncnc21 (stereo not drawn) | 26 |  |  |
| O[C@@H](CN1CCN(C(c2ccccc2)c2ccccc2)CC1)Cn1cnc2c(-n3cccc3)nc(C(F)(F)F)nc21 | -13 |  |  |
| O[C@@H](CN1CCN(C(c2ccccc2)c2ccccc2)CC1)Cn1cnc2c(-n3ccnc3)ncnc21 |  | 459 | EC20 (Oryctolagus cuniculus [6]): 30 nM; EC50 [2]: 1250 nM |
| CC(c1ccccc1)N1CCN(CC(O)Cn2cnc3c(-n4cccc4)ncnc32)CC1 (stereo not drawn) | -32 |  |  |
| OC(CN1CCN(C(c2ccccc2)c2ccccc2)CC1)Cn1cnc2c(C#Cc3ccccc3)ncnc21 (stereo not drawn) | 9 |  |  |
| O[C@@H](CN1CCN(C(c2ccccc2)c2ccccc2)CC1)Cn1cnc2c(-n3cncn3)ncnc21 |  | 393 | dP/dt (Oryctolagus cuniculus [5]): 43 nM; EC20 (Oryctolagus cuniculus [6]): 35 nM; EC50 [2]: 920 nM |
| Cc1nccn1-c1ncnc2c1ncn2CC(O)CN1CCN(C(c2ccccc2)c2ccccc2)CC1 (stereo not drawn) |  | 158 | dP/dt (Oryctolagus cuniculus [5]): 60 nM; EC20 (Oryctolagus cuniculus [6]): 90 nM; EC50 [2]: 1260 nM |
| OC(CN1CCC(C(c2ccccc2)c2ccccc2)CC1)Cn1cnc2c(-n3cccc3)ncnc21 (stereo not drawn) | 108 |  |  |
| OC(CN1CCN(C(c2ccccc2)c2ccncc2)CC1)Cn1cnc2c(-n3cccc3)ncnc21 (stereo not drawn) | 326 |  |  |
| Cc1ccn(-c2ncnc3c2ncn3CC(O)CN2CCN(C(c3ccccc3)c3ccccc3)CC2)n1 (stereo not drawn) |  | 40 |  |
| O[C@@H](CN1CCN(C(c2ccccc2)c2ccccc2)CC1)Cn1cnc2c(-n3cccc3)ncnc21 | 390 |  | EC50 [4]: 245 nM |
| OC(CN1CCCN(C(c2ccccc2)c2ccccc2)CC1)Cn1cnc2c(-n3cccc3)ncnc21 (stereo not drawn) | 38 |  |  |
| O=Cc1cccn1-c1ncnc2c1ncn2C[C@@H](O)CN1CCN(C(c2ccccc2)c2ccccc2)CC1 |  | 904 | dP/dt (Oryctolagus cuniculus [5]): 17 nM; EC20 (Oryctolagus cuniculus [6]): 17 nM; EC50 [2]: 78 nM |
| OC(CN1CCC(C(O)(c2ccccc2)c2ccccc2)CC1)Cn1cnc2c(-n3cccc3)ncnc21 (stereo not drawn) | -10 |  |  |
| O[C@@H](CN1CCN(C(c2ccccc2)c2ccccc2)CC1)Cn1cnc(-c2ncon2)c2ncnc1-2 |  | -6 |  |
| OC(CN1CCN(C(c2ccccc2)c2ccccc2)CC1)Cn1ccc2ccccc21 (stereo not drawn) | 36 |  |  |
| N#Cc1cccn1-c1ncnc2c1ncn2C[C@@H](O)CN1CCN(C(c2ccccc2)c2ccccc2)CC1 |  | 456 | dP/dt (Oryctolagus cuniculus [5]): 22 nM; EC20 (Oryctolagus cuniculus [6]): 57 nM; EC50 [2]: 447 nM |
| OC(CN1CCN(C(c2ccc(F)cc2)c2ccc(F)cc2)CC1)Cn1cnc2c(-n3cccc3)ncnc21 (stereo not drawn) | 521 |  |  |
| O[C@@H](CN1CCN(C(c2ccccc2)c2ccccc2)CC1)Cn1cnc(-n2cccn2)c2ncnc1-2 |  | 369 | dP/dt (Oryctolagus cuniculus [5]): 148 nM; EC20 (Oryctolagus cuniculus [6]): 74 nM; EC50 [2]: 900 nM |
